Data: ChEMBL document CHEMBL4706523, “Targeting topoisomerase II with trypthantrin derivatives: Discovery of 7-((2-(dimethylamino)ethyl)amino)indolo[2,1-b]quinazoline-6,12-dione as an antiproliferative agent and to treat cancer” (Eur J Med Chem, 2020)
≈ marks a conversion by molar mass, not a printed value. Calls of active or inactive are those of the source. The rule behind the calls is not given here.

Experiments:
[1] = biological target: T1, DNA topoisomerase 2-alpha (Homo sapiens, UniProt P11388); assay: Inhibition of human DNA topoisomerase 2alpha assessed as suppression of decatenation using catenated kinetoplast DNA as substrate measured after 30 mins by SYBR safe DNA staining based staining-based agarose gel electrophoresis method
T1 sequence (P11388 whole entry): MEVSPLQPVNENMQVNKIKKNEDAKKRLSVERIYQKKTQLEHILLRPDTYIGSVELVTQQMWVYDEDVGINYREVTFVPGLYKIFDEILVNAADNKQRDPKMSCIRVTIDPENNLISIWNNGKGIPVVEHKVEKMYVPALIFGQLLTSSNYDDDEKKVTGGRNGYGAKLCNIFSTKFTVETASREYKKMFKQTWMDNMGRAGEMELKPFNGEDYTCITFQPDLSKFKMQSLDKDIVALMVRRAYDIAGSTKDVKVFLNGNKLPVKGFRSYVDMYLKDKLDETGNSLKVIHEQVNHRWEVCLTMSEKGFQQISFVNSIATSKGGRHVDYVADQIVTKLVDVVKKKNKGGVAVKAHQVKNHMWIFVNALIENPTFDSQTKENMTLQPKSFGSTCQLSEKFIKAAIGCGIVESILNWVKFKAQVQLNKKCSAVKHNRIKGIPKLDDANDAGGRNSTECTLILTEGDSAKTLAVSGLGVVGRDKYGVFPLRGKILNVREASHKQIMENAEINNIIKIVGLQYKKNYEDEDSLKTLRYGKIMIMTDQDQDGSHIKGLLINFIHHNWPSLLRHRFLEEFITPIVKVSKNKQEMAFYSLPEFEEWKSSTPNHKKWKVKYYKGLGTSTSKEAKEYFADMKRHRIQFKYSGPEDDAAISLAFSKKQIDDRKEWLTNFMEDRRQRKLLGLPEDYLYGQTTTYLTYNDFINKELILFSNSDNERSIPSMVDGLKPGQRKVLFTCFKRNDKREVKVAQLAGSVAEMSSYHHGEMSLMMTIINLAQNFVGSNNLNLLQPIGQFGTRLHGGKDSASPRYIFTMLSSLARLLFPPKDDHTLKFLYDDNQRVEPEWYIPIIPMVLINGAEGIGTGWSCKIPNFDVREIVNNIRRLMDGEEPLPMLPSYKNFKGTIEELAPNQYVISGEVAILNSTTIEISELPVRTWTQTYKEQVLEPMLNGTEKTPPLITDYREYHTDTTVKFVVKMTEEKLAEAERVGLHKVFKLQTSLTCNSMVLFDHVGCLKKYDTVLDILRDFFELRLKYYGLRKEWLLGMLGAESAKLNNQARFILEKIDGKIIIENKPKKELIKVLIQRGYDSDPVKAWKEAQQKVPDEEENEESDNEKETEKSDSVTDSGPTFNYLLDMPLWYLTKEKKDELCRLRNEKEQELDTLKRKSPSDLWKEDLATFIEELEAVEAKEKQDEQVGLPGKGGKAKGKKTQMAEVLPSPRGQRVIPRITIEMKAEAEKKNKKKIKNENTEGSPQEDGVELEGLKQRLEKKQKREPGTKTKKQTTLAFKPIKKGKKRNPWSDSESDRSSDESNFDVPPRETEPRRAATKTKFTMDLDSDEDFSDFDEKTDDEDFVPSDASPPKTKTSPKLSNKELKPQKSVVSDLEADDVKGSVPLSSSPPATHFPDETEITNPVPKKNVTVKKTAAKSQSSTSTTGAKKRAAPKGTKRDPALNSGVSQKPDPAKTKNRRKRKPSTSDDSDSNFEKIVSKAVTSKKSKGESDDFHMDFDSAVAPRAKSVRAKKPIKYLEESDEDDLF
Method in brief: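 Human topoII α decatenation kit reaction, with compound or DMSO vehicle at 5% DMSO final. Incubated 30 min at 37°C, products resolved on 1% agarose with SYBR safe stain. IC50 from four-parameter nonlinear regression, mean ± SD of two independent assays.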

[2] = biological target: T1, DNA topoisomerase 2-alpha; assay: Inhibition of human DNA topoisomerase 2alpha assessed as suppression of decatenation using catenated kinetoplast DNA as substrate up to 250 uM measured after 30 mins by SYBR safe DNA staining based staining-based agarose gel electrophoresis method; conditions: dose microM <=250, time 30.0 min
Method in brief: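 Human topoII α decatenation kit reaction, with compound or DMSO vehicle at 5% DMSO final. Incubated 30 min at 37°C, products resolved on 1% agarose with SYBR safe stain. IC50 from four-parameter nonlinear regression, mean ± SD of two independent assays. Tested up to 250 μM.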

CCRF-CEM [3] = assay: Antiproliferative activity against human CCRF-CEM cells assessed as reduction in cell viability after 72 hrs by eosin exclusion dye based light microscopic method; type: functional; conditions: for IC50: 72 h; for GI50: time 72 hrs
Method in brief: (§1)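 Suspension leukaemia lines grown in RPMI with 4.5 g/L glucose, 2 mM glutamine, penicillin/streptomycin and 10% heat-inactivated FBS (HL-60 in 20% FBS). Seeded at 0.25x10⁶ cells/mL (Jurkat, CCRF-CEM, CEM/C2) or 0.125x10⁶ cells/mL (HL-60). Treated 72h at 0–64 μM, 37°C, 5% CO₂. Viable cells counted by eosin exclusion in a Bürker chamber, normalised to untreated cells. IC50 from non-linear regression, at least triplicate.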

[4] = Solubility of compound in water; type: physicochemical
Method in brief: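 Samples were stirred for 24 h at 25°C, centrifuged, and supernatants filtered through 0.45 μm PTFE and diluted. Concentration was taken from UV absorbance against a four-point calibration line in PBS with 2% DMSO, and reported as μg/mL.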

HL-60 = assay: Antiproliferative activity against human HL-60 cells assessed as reduction in cell viability after 72 hrs by eosin exclusion dye based light microscopic method; type: functional; method in brief: as §1
HT-29 = assay: Antiproliferative activity against human HT29 cells assessed as reduction in cell viability after 72 hrs by 4-methylumbelliferyl heptanoate (MUH) fluorescence assay
Homo sapiens [5] = organism: Homo sapiens; assay: Selectivity ratio of IC50 for antiproliferative activity against human HL-60 cells to IC50 for antiproliferative activity against human Jurkat cells; type: cell-based
Jurkat = assay: Antiproliferative activity against human Jurkat cells assessed as reduction in cell viability after 72 hrs by eosin exclusion dye based light microscopic method; type: functional; method in brief: as §1
CCRF-CEM [6] = assay: Induction of cell cycle arrest in human CCRF-CEM cells assessed as decrease in accumulation at G0-G1 phase for 24 hrs by flow cytometric analysis; type: functional, cell-based; conditions: dose 8.0 µM
Method in brief: (§2)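 CCRF-CEM seeded at 0.25x10⁶ cells/mL and treated 24h. Cells were fixed/permeabilised in 70% ethanol for at least 1h, then stained with PI 10 μg/mL plus RNase A 100 μg/mL for 20 min at room temperature in the dark. DNA content was read by flow cytometry, with at least 10000 events, to give subG0, G0-G1, S and G2-M fractions.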

MCF7 = assay: Antiproliferative activity against human MCF7 cells assessed as reduction in cell viability after 72 hrs by 4-methylumbelliferyl heptanoate (MUH) fluorescence assay
CCRF-CEM [7] = assay: Induction of G2/M cell cycle arrest in human CCRF-CEM cells assessed as increase in cyclin B1 expression at 8 uM by flow cytometric analysis; type: functional, cell-based; conditions: time 6-24 hrs, TDE = time-dependent effect
Method in brief: (§3)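 CCRF-CEM exposed to 8 μM for 6, 9, 16 and 24 h. 1×10⁶ cells were fixed in 2% paraformaldehyde, permeabilised in 90% methanol, and stained 30 min with anti-cyclin A or anti-cyclin B1 (1:50), then with secondary (1:200), then PI/RNase A. Flow cytometric MFI was taken in PI-gated G2-M cells and normalised to untreated G2-M cells.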

CCRF-CEM [8] = assay: Potency index, ratio of tryp-tanthrin IC50 to test compound IC50 for antiproliferative activity against human CCRF-CEM cells; type: functional
Homo sapiens [9] = organism: Homo sapiens; assay: Selectivity ratio of IC50 for antiproliferative activity against human HT-29 cells to IC50 for antiproliferative activity against human MCF7 cells; type: cell-based
[10] = biological target: T1, DNA topoisomerase 2-alpha; assay: Potency index, ratio of etoposide IC50 to test compound IC50 for inhibition of human DNA topoisomerase 2alpha
CCRF-CEM [11] = assay: Induction of G2/M cell cycle arrest in human CCRF-CEM cells assessed as increase in cyclin A expression at 8 uM after 6 to 24 hrs by flow cytometric analysis; type: functional, cell-based; conditions: time 6-24 hrs; method in brief: as §3
CCRF-CEM [12] = assay: Antiproliferative activity against human CCRF-CEM cells assessed as reduction in cell viability at 4 uM after 24 hrs by eosin exclusion dye based light microscopic method
Homo sapiens [13] = organism: Homo sapiens; assay: Selectivity ratio of IC50 for antiproliferative activity against human DLD-1 cells to IC50 for antiproliferative activity against human Jurkat cells; type: cell-based
CCRF-CEM [14] = assay: Induction of cell death in human CCRF-CEM cells assessed as increase in fragmented DNA at 4 to 8 uM after 24 hrs followed by compound wash out further incubated for 24 hrs by flow cytometric analysis; type: functional, cell-based; conditions: dose 4-8 µM
Method in brief: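 Recovery design: CCRF-CEM were treated 24h, then medium was removed by centrifugation, cells were PBS-washed and cultured a further 24h in drug-free complete medium. Cells were then fixed in 70% ethanol and stained with PI 10 μg/mL plus RNase A 100 μg/mL. Flow cytometry scored subG0 cells, those with fragmented DNA, from at least 10000 events.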

CCRF-CEM [15] = assay: Induction of cell cycle arrest in human CCRF-CEM cells assessed as increase in accumulation at G2/M phase for 24 hrs by flow cytometric analysis; type: functional, cell-based; conditions: dose 8.0 µM; method in brief: as §2
CEM/C2 = assay: Antiproliferative activity against human CEM/C2 cells assessed as reduction in cell viability after 72 hrs by eosin exclusion dye based light microscopic method; type: functional; method in brief: as §1
Homo sapiens [16] = organism: Homo sapiens; assay: Selectivity ratio of IC50 for antiproliferative activity against human HL-60 cells to IC50 for antiproliferative activity against human MCF7 cells; type: cell-based
DLD-1 = assay: Antiproliferative activity against human DLD-1 cells assessed as reduction in cell viability after 72 hrs by 4-methylumbelliferyl heptanoate (MUH) fluorescence assay
Homo sapiens [17] = organism: Homo sapiens; assay: Selectivity ratio of IC50 for antiproliferative activity against human CEM/C2 cells to IC50 for antiproliferative activity against human MCF7 cells; type: cell-based
CCRF-CEM [18] = assay: Induction of cell cycle arrest in human CCRF-CEM cells assessed as accumulation at G2/M phase at 8 uM for 24 hrs by flow cytometric analysis (reference value: 27%); type: functional; method in brief: as §2
Homo sapiens [19] = organism: Homo sapiens; assay: Selectivity ratio of IC50 for antiproliferative activity against human DLD-1 cells to IC50 for antiproliferative activity against human MCF7 cells; type: cell-based
Homo sapiens [20] = organism: Homo sapiens; assay: Selectivity ratio of IC50 for antiproliferative activity against human CCRF-CEM cells to IC50 for antiproliferative activity against human Jurkat cells; type: cell-based
Homo sapiens [21] = organism: Homo sapiens; assay: Selectivity ratio of IC50 for antiproliferative activity against human CEM/C2 cells to IC50 for antiproliferative activity against human Jurkat cells; type: cell-based
CCRF-CEM [22] = assay: Inhibition of DNA topoisomerase 2 in human CCRF-CEM cells assessed as increase in gamma-H2Ax expression at 8 uM after 1 to 16 hrs by flow cytometric analysis; type: cell-based; conditions: time 1-16 hrs
Method in brief: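 CCRF-CEM exposed to 8 μM for 1, 2, 3, 5 and 16 h. Cells were fixed in 2% paraformaldehyde, permeabilised in 90% methanol, and stained with anti-γ-H2AX (1:40) then secondary (1:200), with PI/RNase A counterstain. γ-H2AX immunofluorescence was read by flow cytometry per cell-cycle phase and expressed as delta γ-H2AX.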

[23] = biological target: T1, DNA topoisomerase 2-alpha; assay: Poison activity at human DNA topoisomerase 2 alpha assessed as stabilization of cleavage complex using PBR322 as substrate incubated for 15 mins by ethidium bromide staining based agarose gel electrophoresis method
Homo sapiens [24] = organism: Homo sapiens; assay: Selectivity ratio of IC50 for antiproliferative activity against human HT-29 cells to IC50 for antiproliferative activity against human Jurkat cells; type: cell-based
Homo sapiens [25] = organism: Homo sapiens; assay: Selectivity ratio of IC50 for antiproliferative activity against human CCRF-CEM cells to IC50 for antiproliferative activity against human MCF7 cells; type: cell-based

CN1CCN(c2ccc3c(c2)-n2c(nc4ccccc4c2=O)C3=O)CC1
IC50 [1]: 138 µM

O=C1c2ccc(N3CCOCC3)cc2-n2c1nc1ccccc1c2=O
inhibition [2]: inactive

O=C1c2ccccc2-n2c1nc1ccccc1c2=O [TRYPTANTHRIN]
IC50 (CCRF-CEM [3]): 44.4 µM | GI50 (CCRF-CEM [3]): 14.5 µM | solubility ([4]; buffer): 91.02 µM (≈ 22.6 µg/mL) | inhibition [2]: inactive

CN(C)CCNc1cccc2c1C(=O)c1nc3ccccc3c(=O)n1-2
Activity (HL-60): Dose-dependent effect | IC50 (HL-60; HL-60, 72 h): 11.5 µM | Activity (HT-29): Dose-dependent effect | IC50 (HT-29; HT-29, 72 h): 9.4 µM | Ratio IC50 (Homo sapiens [5]): 2 | Activity (Jurkat): Dose-dependent effect | IC50 (Jurkat): 18.2 µM | Activity (CCRF-CEM [3]): Dose-dependent effect | IC50 (CCRF-CEM [3]): 8.26 µM | GI50 (CCRF-CEM [3]): 1.36 µM | Activity (CCRF-CEM [6]): Dose-dependent effect | IC50 [1]: 26.6 µM | Activity (MCF7): Dose-dependent effect | IC50 (MCF7; MCF7, 72 h): 30.5 µM | Activity (CCRF-CEM [7]): Tde | Ratio IC50 (CCRF-CEM [8]): 5 | solubility ([4]; water, read-out: solubility): 996 µM (≈ 333 µg/mL) | Ratio IC50 (Homo sapiens [9]): 3 | Ratio IC50 [10]: 2.5 | Activity (CCRF-CEM [11]): inactive | Activity (CCRF-CEM [12]): Active | Ratio IC50 (Homo sapiens [13]): 2 | Activity (CCRF-CEM [14]): Active | Activity (CCRF-CEM [15]): Dose-dependent effect | Activity (CEM/C2): Dose-dependent effect | IC50 (CEM/C2; CEM/C2, 72 h): 9.16 µM | Ratio IC50 (Homo sapiens [16]): 3 | Activity (DLD-1): Dose-dependent effect | IC50 (DLD-1; DLD-1, 72 h): 7.13 µM | Ratio IC50 (Homo sapiens [17]): 3 | Activity (CCRF-CEM [18]): 78% | Ratio IC50 (Homo sapiens [19]): 3 | Ratio IC50 (Homo sapiens [20]): 2 | Ratio IC50 (Homo sapiens [21]): 2 | inhibition (CCRF-CEM [22]): Active | Activity [23]: inactive | Ratio IC50 (Homo sapiens [24]): 2 | Ratio IC50 (Homo sapiens [25]): 3

O=C1c2ccc(N3CCCCC3)cc2-n2c1nc1ccccc1c2=O
inhibition [2]: inactive

CCN(CC)c1cccc2c1C(=O)c1nc3ccccc3c(=O)n1-2
inhibition [2]: inactive

O=C1c2c(NCCO)cccc2-n2c1nc1ccccc1c2=O
inhibition [2]: inactive

CCN(CC)c1ccc2c(c1)-n1c(nc3ccccc3c1=O)C2=O
inhibition [2]: inactive

O=C1c2c(N3CCOCC3)cccc2-n2c1nc1ccccc1c2=O
inhibition [2]: inactive

CN1CCN(c2cccc3c2C(=O)c2nc4ccccc4c(=O)n2-3)CC1
IC50 [1]: 114 µM

O=C1c2c(N3CCCCC3)cccc2-n2c1nc1ccccc1c2=O
inhibition [2]: inactive
